Source: ChEMBL document CHEMBL1150222, “Benzophenones and xanthones with isoprenoid groups from Cudrania cochinchinensis” (J Nat Prod, 2001)

Key:
HSC-2 [1] = test: Cytotoxicity against human HSC2 cells; assay type: functional
Procedure, shortened: (§1)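 Human oral squamous carcinoma HSC-2 cells and normal human gingival fibroblasts (HGF) were incubated 24 h with compound added in EtOH (final EtOH in medium below 1%). Viable cells were read as A540 against untreated controls. CC50 is reported in mM as the mean of duplicate determinations.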

[2] = Cytotoxicity against HGF cells; assay type: cell-based; details: human; procedure, shortened: as §1
HSC-2 [3] = test: Selectivity ratio CC50 for HGF to CC50 for human HSC-2 cells

| Compound | CC50 (HSC-2 [1]) [µM] | CC50 [2] [µM] | Ratio (HSC-2 [3]) |
| --- | --- | --- | --- |
| CC1(C)C=Cc2c(cc3oc4c(O)cccc4c(=O)c3c2O)O1 | 480 | > 650 | >1.4 |
| CC(C)=CCc1c(O)cc2oc3ccc(O)cc3c(=O)c2c1O | > 640 | > 640 |  |
| COc1cc(-c2coc3cc(O)cc(O)c3c2=O)ccc1O [3'-O-METHYLOROBOL] | 160 | > 670 | >4.2 |
| CC1(C)C=Cc2c(cc3occ(-c4ccc(O)cc4)c(=O)c3c2O)O1 [ALPINUMISOFLAVONE] | 400 | > 600 | >1.5 |
| C=CC(C)(C)c1c(O)cc2oc3c(O)c(O)cc(CC=C(C)C)c3c(=O)c2c1O [ALVAXANTHONE] | 22 | 25 | 1.1 |
| COc1c2ccoc2cc2oc(=O)ccc12 [BERGAPTEN] | 720 | > 930 | >1.3 |
| COc1cc(O)c(C(=O)c2cccc(O)c2CC=C(C)C)c(O)c1 [CUDRANONE] | 400 | > 610 | >1.5 |
| CC(C)=CCc1c(O)cccc1C(=O)c1cc2c(cc1O)OC(C)(C)C=C2 [CUDRAPHENONE A] | 170 | 430 | 2.5 |
| CC(C)=CCc1cc(C(=O)c2cccc(O)c2CC=C(C)C)c(O)cc1O [CUDRAPHENONE B] | 36 | 90 | 2.5 |
| CC(C)=CCc1c(O)cccc1C(=O)c1c(O)cc(O)c2c1OC(C)(C)C=C2 [CUDRAPHENONE C] | 92 | 190 | 2.1 |
| CC(C)=CCc1c(O)cccc1C(=O)c1c(O)cc(O)c(CC=C(C)C)c1O [CUDRAPHENONE D] | 52 | 190 | 3.7 |
| CC1Oc2cc3oc4c(O)c5c(cc4c(=O)c3c(O)c2C1(C)C)C=CC(C)(C)O5 (centres undefined) [GERONTOXANTHONE A] | > 510 | > 510 |  |
| C=CC(C)(C)c1c(O)cc2oc3c(O)c4c(cc3c(=O)c2c1O)C=CC(C)(C)O4 [GERONTOXANTHONE B] | 390 | > 510 | >1.3 |
| CC(C)=CCc1cc2c(=O)c3c(O)c4c(cc3oc2c(O)c1O)OC(C)C4(C)C (centres undefined) [GERONTOXANTHONE G] | > 510 | > 510 |  |
| CC(C)=CCc1c(O)cc(O)c2c(=O)c3c(CC=C(C)C)c(O)ccc3oc12 [GERONTOXANTHONE H] | 120 | 200 | 1.7 |
| C=CC(C)(C)c1c(O)c(CC=C(C)C)c(O)c2c(=O)c3ccc(O)c(O)c3oc12 [GERONTOXANTHONE I] | 430 | > 510 | >1.1 |
| C=CC(C)(C)c1c(O)cc2oc3c(O)c(O)c(CC=C(C)C)cc3c(=O)c2c1O [ISOALVAXANTHONE] | 35 | 58 | 1.6 |
| C=CC(C)(C)c1c2c(c(O)c3c(=O)c4ccc(O)c(O)c4oc13)C=CC(C)(C)O2 [MACLURAXANTHONE] | > 510 | > 510 |  |
| O=C1C[C@@H](c2ccc(O)cc2)Oc2cc(O)cc(O)c21 [NARINGENIN] | 550 | > 740 | >1.3 |
| CC(C)=CCc1c(O)cc(O)c2c1OC(c1ccc(O)cc1)CC2=O (centres undefined) [SOPHORAFLAVANONE B] | 130 | 190 | 1.5 |
| CC(C)=CCc1c(O)cc2occ(-c3ccc(O)cc3)c(=O)c2c1O [WIGHTEONE] | 120 | 250 | 2.1 |
